Laboratory results reported in ChEMBL document CHEMBL2202989, “New adamantane phenylalkylamines with σ-receptor binding affinity and anticancer activity, associated with putative antagonism of neuropathic pain” (J Med Chem, 2012).
Activity calls are given as the source filed them. The rule behind the calls is not given here.

Key:
MCF7 = assay: Growth inhibition of human MCF7 cells after 48 hrs by SRB assay; assay type: functional; conditions: MCF7, 48 h
Method in brief: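 Cells grown in RPMI 1640 with 5% heat-inactivated FCS, 2 mM L-glutamine and antibiotics, 37 °C, 5% CO2. Seeded at 3500–30000 cells/well and left 24 h before dosing. DMSO solutions added at 10-fold dilutions from 100 to 0.01 μM for 48 h. Cells TCA-fixed and SRB-stained, absorbance read at 540 nm; GI50 derived against the time-zero plate.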

Mus musculus [1] = assay: Toxicity in SCID mouse assessed as mortality at 40 to 55 mg/kg, ip for 2 to 3 weeks; assay type: organism-based; parameters: route intraperitoneal; conditions: in vivo
Method in brief: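 CD-1 (male and female) and SCID mice dosed ip at 40−55 mg/kg in 5% Tween 80 for chronic 2−3 week regimens. Deaths and body weight loss compared with vehicle (Tween 80 or Cremophor) and reference-drug groups. Weight loss, neurological, behavioral and dietary changes recorded as toxicity signs.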

BXPC-3 [2] = assay: Cell cycle arrest in human BxPC3 cells assessed as accumulation at >G2/M phase at 0.5 uM after 24 hrs using propidium iodide staining by FACS analysis (reference value: 6 %); assay type: functional
Method in brief: (§1)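 Cells were plated 24 h before treatment and exposed for 24 h at final 0.5, 5, 15 and 50 μM in 0.5% DMSO, against vehicle-treated controls. Cells were then trypsinised and fixed in cold ethanol for 3 h at 4 °C. They were stained in a mix of RNase (200 μg/mL) and PI (1 mg/mL) for 45 min at room temperature in the dark. Flow cytometry used 488 nm excitation and 10 000 gated cells. Phase percentages were assigned from DNA content.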

BXPC-3 [3] = assay: Cell cycle arrest in human BxPC3 cells assessed as accumulation at G2 phase at 15 uM after 24 hrs using propidium iodide staining by FACS analysis (reference value: 12 %); assay type: functional; method in brief: as §1
PC-3 [4] = assay: Induction of apoptosis in human PC3 cells assessed as cleaved caspase3 containing cells at 50 uM by antibody-based FACS analysis (reference value: 3.2%); assay type: functional
PC-3 [5] = assay: Cell cycle arrest in human PC3 cells assessed as accumulation at G2 phase at 0.5 uM after 24 hrs using propidium iodide staining by FACS analysis (reference value: 12 %); assay type: functional
PC-3 [6] = assay: Induction of apoptosis in human PC3 cells assessed as cleaved caspase3 containing cells at 15 uM by antibody-based FACS analysis (reference value: 3.2 %); assay type: functional
BXPC-3 [7] = assay: Induction of apoptosis in human BxPC3 cells assessed as late apoptosis at 50 uM using annexin V/7-AAD by FACS analysis (reference value: 9 %); assay type: functional
Method in brief: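 Cells plated 24 h before treatment, then exposed 24 h to 0.5, 5, 15 or 50 μM compound (final DMSO 0.5%); vehicle controls included. Cells scraped and stained with annexin V-FITC and 7-AAD for 15 min on ice in the dark. Flow cytometry with 488 nm excitation, 10,000 gated cells. Early apoptosis was annexin V+/7-AAD−, late was annexin V+/7-AAD+.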

Mus musculus [8] = assay: Analgesic activity in CD1 mouse neuropathic pain model assessed as reduction in paw licking time at 50 mg/kg, po administered 1 hr prior to formalin challenge in presence of paclitaxel; assay type: functional, organism-based; parameters: dose 50 mg/kg
Method in brief: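 CD1 male mice (34−40 g), free access to food and water, were given paclitaxel 6 mg/kg ip once in saline on day 0. On day 14 the test compound was given orally 1 h before formalin was injected into the hind paw. Time spent licking and biting the injected paw and leg was recorded at 0−5 and 35−40 min after formalin.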

PC-3 [9] = assay: Cell cycle arrest in human PC3 cells assessed as accumulation at >G2/M phase at 5 uM after 24 hrs using propidium iodide staining by FACS analysis (reference value: 6 %); assay type: functional
BXPC-3 [10] = assay: Induction of apoptosis in human BxPC3 cells assessed as early apoptosis at 5 uM using annexin V/7-AAD by FACS analysis (reference value: 9 %); assay type: functional
IGROV-1 [11] = assay: Cell cycle arrest in human IGROV1 cells assessed as accumulation at S phase at 50 uM after 24 hrs using propidium iodide staining by FACS analysis (reference value: 29 %); assay type: functional
IGROV-1 [12] = assay: Cell cycle arrest in human IGROV1 cells assessed as accumulation at S phase at 15 uM after 24 hrs using propidium iodide staining by FACS analysis (reference value: 29 %); assay type: functional
PC-3 [13] = assay: Antitumor activity against human PC3 cells xenografted in SCID mouse assessed as primary tumor occurrence at 55 mg/kg, ip administered 5 consecutive days in a week for two cycles measured after 2 cycles relative to control; assay type: functional; conditions: route intraperitoneal
Method in brief: (§2)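 PC3 xenografts were grown in SCID mice (10^6 cells per inoculum), 14 mice (28 tumors) per group, dosed ip from about 100 mm3. The test agent was given in 5% Tween 80; paclitaxel was given in Cremophor diluted in saline, with a vehicle of 1:1 ethanol/Cremophor diluted 1:3 in saline. Volume and %ΔT/ΔC were derived from caliper readings twice weekly. Occurrence of primary tumors and of axillary and bone metastases was scored (n = 7). Two-tailed t test.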

[14] = biological target: Sigma non-opioid intracellular receptor 1 (Homo sapiens, UniProt Q99720); assay: Displacement of [3H]-(+)-pentazocine from sigma 1 receptor in human Jurkat cell membrane; assay type: cell membranes
Sequence of Sigma non-opioid intracellular receptor 1 (Q99720 whole entry): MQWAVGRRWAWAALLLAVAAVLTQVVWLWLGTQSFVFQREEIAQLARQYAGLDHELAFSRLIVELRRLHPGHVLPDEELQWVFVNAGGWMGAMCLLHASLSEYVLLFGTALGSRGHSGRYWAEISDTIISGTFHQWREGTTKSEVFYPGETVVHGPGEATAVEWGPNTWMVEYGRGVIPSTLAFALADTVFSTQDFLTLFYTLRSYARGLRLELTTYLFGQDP
Method in brief: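 Jurkat cell membranes incubated with 8 nM [3H](+)-pentazocine and a range of test concentrations for 2 h at 22 °C in Tris-HCl buffer, pH 7.4. Nonspecific binding defined with 10 μM haloperidol. Run in triplicate.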

IGROV-1 [15] = assay: Cell cycle arrest in human IGROV1 cells assessed as accumulation at sub G1 phase at 5 uM after 24 hrs using propidium iodide staining by FACS analysis (reference value: 4 %); assay type: functional
IGROV-1 [16] = assay: Cell cycle arrest in human IGROV1 cells assessed as accumulation at G1 phase at 5 uM after 24 hrs using propidium iodide staining by FACS analysis (reference value: 27 %); assay type: functional; method in brief: as §1
PC-3 [17] = assay: Cell cycle arrest in human PC3 cells assessed as accumulation at sub G1 phase at 50 uM after 24 hrs using propidium iodide staining by FACS analysis (reference value: 4 %); assay type: functional
BXPC-3 [18] = assay: Cell cycle arrest in human BxPC3 cells assessed as accumulation at >G2/M phase at 50 uM after 24 hrs using propidium iodide staining by FACS analysis (reference value: 6 %); assay type: functional; method in brief: as §1
PC-3 [19] = assay: Antitumor activity against human PC3 cells xenografted in SCID mouse assessed as tumor growth inhibition at 55 mg/kg, ip administered 5 consecutive days in a week for two cycles measured after 2 cycles relative to control; assay type: functional; conditions: PC-3, ip, route intraperitoneal, read-out: TGI; method in brief: as §2
IGROV-1 [20] = assay: Induction of apoptosis in human IGROV1 cells assessed as cleaved caspase3 containing cells at 15 uM by antibody-based FACS analysis (reference value: 3.9 %); assay type: functional
IGROV-1 [21] = assay: Induction of apoptosis in human IGROV1 cells assessed as early apoptosis at 50 uM using annexin V/7-AAD by FACS analysis (reference value: 9 %); assay type: functional

CN1CCN(CCCc2ccc(C(c3ccccc3)C34CC5CC(CC(C5)C3)C4)cc2)CC1 (centres undefined)
GI50 (MCF7): 3200 nM | TGI (MCF7): 6100 nM | CC50 (MCF7; read-out: LC50 (the source's name)): 9 nM | Activity (Mus musculus [1]): Non-toxic | Activity (BXPC-3 [2]): 7% | Activity (BXPC-3 [3]): 12% | Activity (PC-3 [4]): 4% | Activity (PC-3 [5]): 15% | Activity (PC-3 [6]): 2.5% | Activity (BXPC-3 [7]): 44% | Activity (Mus musculus [8]): Active | Activity (PC-3 [9]): 6% | Activity (BXPC-3 [10]): 11% | Activity (IGROV-1 [11]): 28% | Activity (IGROV-1 [12]): 25% | Activity (PC-3 [13]): 100% | IC50 [14]: 48.1 nM | Activity (IGROV-1 [15]): 4% | Activity (IGROV-1 [16]): 29% | Activity (PC-3 [17]): 12% | Activity (BXPC-3 [18]): 4% | inhibition in vivo at 55 mg/kg (PC-3 [19]): 48% | Activity (IGROV-1 [20]): 61.4% | Activity (IGROV-1 [21]): 40%
